# ChEMBL document CHEMBL1132599, “Bisquaternary ligands of the common allosteric site of M2 acetylcholine receptors: search for the minimum essential distances between the pharmacophoric elements” (J Med Chem, 1999)
# How the values were obtained:
# [1] = target: T1, Muscarinic acetylcholine receptor M2 (Sus scrofa, UniProt P06199); assay: Allosteric potency against the dissociation of radioligand [3H]N-methylscopolamine from the porcine cardiac Muscarinic acetylcholine receptor M2
# T1 sequence (P06199 whole entry): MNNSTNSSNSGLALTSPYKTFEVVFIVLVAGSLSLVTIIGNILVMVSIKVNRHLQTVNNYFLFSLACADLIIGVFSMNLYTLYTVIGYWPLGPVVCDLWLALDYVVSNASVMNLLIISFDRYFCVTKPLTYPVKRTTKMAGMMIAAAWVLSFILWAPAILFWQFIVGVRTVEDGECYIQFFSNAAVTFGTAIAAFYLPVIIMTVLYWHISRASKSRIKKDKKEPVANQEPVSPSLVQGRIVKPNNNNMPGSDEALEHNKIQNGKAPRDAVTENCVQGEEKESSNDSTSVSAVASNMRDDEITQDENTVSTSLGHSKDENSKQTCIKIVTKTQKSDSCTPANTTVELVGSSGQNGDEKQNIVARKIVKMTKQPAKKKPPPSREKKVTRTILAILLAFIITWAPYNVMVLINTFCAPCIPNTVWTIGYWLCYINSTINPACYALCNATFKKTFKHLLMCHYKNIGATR
# Outline: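 Porcine ventricular membranes: homogenized in 0.32 M sucrose, spun at 300g then 80000g, resuspended in 50 mM Tris-HCl pH 7.4. Labeled with 0.2 nM [3H]NMS for 30 min in 2.6 mM MgHPO4/45 mM Tris-HCl, pH 7.3, 37 °C. Dissociation started with 1 µM atropine plus modulator, sampled up to 2 h (some two-point, 0 and 4 min), then filtered and counted. EC50 is the concentration halving monoexponential k-1 (4–6 concentrations).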
# [2] = Half life (t1/2) value of the compound.; assay type: ADME
# Outline: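 Chemical hydrolysis followed by UV spectroscopy for 24 h at 20 °C in TRIS-HCl–Mg buffer (3.6 mM MgHPO4, 50 mM TRIS, pH 7.3); half-life of the compound reported in hours.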
Compound,EC50 [1] [µM],half-life [2] [h]
O=C1c2ccccc2C(=O)N1CO/N=C/c1cc[n+](CCCC[n+]2ccc(/C=N/OCN3C(=O)c4ccccc4C3=O)cc2)cc1,1.9,
O=C1c2ccccc2C(=O)N1CCC[n+]1ccc(CCCc2cc[n+](CCCN3C(=O)c4ccccc4C3=O)cc2)cc1,4.87,
O=C1c2ccccc2C(=O)N1CO/N=C/c1cc[n+](CCCCCC[n+]2ccc(/C=N/OCN3C(=O)c4ccccc4C3=O)cc2)cc1,1.4,
O=C1c2ccccc2C(=O)N1CCCO/N=C/c1cc[n+](CCCC[n+]2ccc(/C=N/OCCCN3C(=O)c4ccccc4C3=O)cc2)cc1,0.35,
C[N+](C)(CCCCCCCC[N+](C)(C)CCCN1C(=O)c2ccccc2C1=O)CCCN1C(=O)c2ccccc2C1=O.[Br-].[Br-],0.57,35.2
O=C1c2ccccc2C(=O)N1CCCO/N=C/c1cc[n+](CCC[n+]2ccc(/C=N/OCCCN3C(=O)c4ccccc4C3=O)cc2)cc1,0.52,
O=C1c2ccccc2C(=O)N1CO/N=C/c1cc[n+](CCC[n+]2ccc(/C=N/OCN3C(=O)c4ccccc4C3=O)cc2)cc1,0.51,
O=C1c2ccccc2C(=O)N1CCCC[n+]1ccc(-c2cc[n+](CCCCN3C(=O)c4ccccc4C3=O)cc2)cc1,4.65,
C[N+](C)(CCCCCC[N+](C)(C)CCCN1C(=O)c2ccccc2C1=O)CCCN1C(=O)c2ccccc2C1=O.[Br-].[Br-],1.44,18
C[N+](C)(CCCC[N+](C)(C)CCCN1C(=O)c2ccccc2C1=O)CCCN1C(=O)c2ccccc2C1=O.[Br-].[Br-],2.69,14
C[N+](C)(CCCCC[N+](C)(C)CCCN1C(=O)c2ccccc2C1=O)CCCN1C(=O)c2ccccc2C1=O.[Br-].[Br-],1.39,17.4
C[N+](C)(CCCCCCCCCC[N+](C)(C)CCCN1C(=O)c2ccccc2C1=O)CCCN1C(=O)c2ccccc2C1=O.[Br-].[Br-],0.53,19.3
C[N+](C)(CCCCCCC[N+](C)(C)CCCN1C(=O)c2ccccc2C1=O)CCCN1C(=O)c2ccccc2C1=O.[Br-].[Br-],0.37,16.4
C[N+](C)(CCCN1C(=O)c2ccccc2C1=O)CCC[N+](C)(C)CCCN1C(=O)c2ccccc2C1=O.[Br-].[Br-],3.8,14.5
O=C1c2ccccc2C(=O)N1CCCC[n+]1ccc(CCc2cc[n+](CCCCN3C(=O)c4ccccc4C3=O)cc2)cc1,0.47,
O=C1c2ccccc2C(=O)N1CCCO/N=C/c1cc[n+](CCCCC[n+]2ccc(/C=N/OCCCN3C(=O)c4ccccc4C3=O)cc2)cc1,0.51,
O=C1c2ccccc2C(=O)N1C[n+]1ccc(CCCc2cc[n+](CN3C(=O)c4ccccc4C3=O)cc2)cc1,50.8,
O=C1c2ccccc2C(=O)N1CC[n+]1ccc(CCCc2cc[n+](CCN3C(=O)c4ccccc4C3=O)cc2)cc1,3.49,
O=C1c2ccccc2C(=O)N1CCC[n+]1ccc(CCc2cc[n+](CCCN3C(=O)c4ccccc4C3=O)cc2)cc1,2.34,
O=C1c2ccccc2C(=O)N1CCCC[n+]1ccc(CCCc2cc[n+](CCCCN3C(=O)c4ccccc4C3=O)cc2)cc1,0.63,
O=C1c2ccccc2C(=O)N1CCCO/N=C/c1cc[n+](CCCCCC[n+]2ccc(/C=N/OCCCN3C(=O)c4ccccc4C3=O)cc2)cc1,0.45,
C[N+](C)(CCCN1C(=O)c2ccccc2C1=O)CCCN1C(=O)c2ccccc2C1=O,8.82,
